In brackets after ≈: the same amount, converted by molar mass.
Key:
[1] = biological target: T1, Tissue-type plasminogen activator (Homo sapiens, UniProt P00750); test: Inhibition of human tPA
Outline: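 Human one-chain tPA 0.4 µg/mL (final) with 0.1 mg/mL tPA stimulator, preincubated 15 min at 37 °C with inhibitor in 75 mM Tris pH 8.1, 50 mM NaCl. Then 0.4 mM S-2288 (H-D-Ile-Pro-Arg-pNA) added, 60 min at 37 °C. A405 read after preincubation and after substrate incubation, background subtracted. IC50 from % inhibition vs concentration. Ki = IC50/(1+[S]/Km), Km 250 µM.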
Target sequence in this assay (P00750 whole entry): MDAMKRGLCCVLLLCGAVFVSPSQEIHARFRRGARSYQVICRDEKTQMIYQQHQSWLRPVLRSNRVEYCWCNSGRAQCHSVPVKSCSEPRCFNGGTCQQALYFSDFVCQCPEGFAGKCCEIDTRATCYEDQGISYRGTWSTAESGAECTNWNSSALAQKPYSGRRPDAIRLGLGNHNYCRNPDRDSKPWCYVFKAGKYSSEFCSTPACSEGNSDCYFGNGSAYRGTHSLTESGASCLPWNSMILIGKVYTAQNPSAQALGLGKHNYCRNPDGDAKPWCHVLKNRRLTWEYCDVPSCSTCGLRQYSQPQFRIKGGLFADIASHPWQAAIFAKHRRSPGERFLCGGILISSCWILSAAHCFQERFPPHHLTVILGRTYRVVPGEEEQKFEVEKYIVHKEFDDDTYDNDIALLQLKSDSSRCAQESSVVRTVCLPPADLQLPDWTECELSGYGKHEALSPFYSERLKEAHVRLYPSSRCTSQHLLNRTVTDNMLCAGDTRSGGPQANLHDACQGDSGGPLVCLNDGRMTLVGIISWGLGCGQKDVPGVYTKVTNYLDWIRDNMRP

Plasminogen [2] = biological target: T2, Plasminogen (Homo sapiens, UniProt P00747); test: Inhibition of human plasmin
Outline: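 Human plasmin 0.7 µg/mL with 0.2 mM Chromozym-PL and varied inhibitor in Tris pH 8.1/NaCl buffer. Preincubated 15 min at 37 °C, then 30 min at 37 °C with substrate. A405 background-subtracted, % inhibition plotted for IC50.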

[3] = biological target: T3, Urokinase-type plasminogen activator (Homo sapiens, UniProt P00749)
[4] = biological target: T1, Tissue-type plasminogen activator; test: Inhibition of human tPA at 30 uM
Outline: (§1)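 Human one-chain tPA (0.4 µg/mL final) with 0.1 mg/mL tPA stimulator, preincubated with inhibitor for 15 min at 37 °C in 75 mM Tris pH 8.1, 50 mM NaCl. Then incubated with 0.4 mM S-2288 substrate for 60 min at 37 °C. Absorbance read at 405 nm, background subtracted, and percent inhibition calculated.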
Target sequence in this assay (P00750 36-562 limits assumed): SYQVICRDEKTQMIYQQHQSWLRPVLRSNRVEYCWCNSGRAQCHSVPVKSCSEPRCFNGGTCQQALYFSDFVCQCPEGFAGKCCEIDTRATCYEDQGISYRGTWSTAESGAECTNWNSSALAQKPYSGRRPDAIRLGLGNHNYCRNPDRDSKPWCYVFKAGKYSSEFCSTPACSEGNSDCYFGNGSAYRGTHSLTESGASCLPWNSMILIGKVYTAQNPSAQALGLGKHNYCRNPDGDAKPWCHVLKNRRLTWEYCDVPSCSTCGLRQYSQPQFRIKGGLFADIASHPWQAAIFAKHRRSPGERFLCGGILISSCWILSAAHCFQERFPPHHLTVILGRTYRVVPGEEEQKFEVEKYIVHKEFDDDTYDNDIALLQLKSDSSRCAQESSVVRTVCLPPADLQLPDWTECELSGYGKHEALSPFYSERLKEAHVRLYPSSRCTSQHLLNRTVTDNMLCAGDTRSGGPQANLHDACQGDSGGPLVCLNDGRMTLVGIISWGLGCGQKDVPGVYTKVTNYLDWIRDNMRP

[5] = biological target: T1, Tissue-type plasminogen activator; test: Inhibition of human tPA at 100 uM; outline: as §1
Target sequence in this assay (P00750 36-562 limits assumed): as above

Plasminogen [6] = biological target: T2, Plasminogen; test: Inhibition of human plasmin at 100 uM
Outline: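 Human plasmin (0.7 µg/mL) preincubated with inhibitor for 15 min at 37 °C in 75 mM Tris pH 8.1, 50 mM NaCl. Then incubated with 0.2 mM Chromozym-PL for 30 min at 37 °C. Absorbance read at 405 nm, background at time zero subtracted, and percent inhibition calculated.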

[7] = Lipophilicity, log D at pH7.4; format: physicochemical; conditions: buffer, pH 7.4
[8] = Dissociation constant, pKa of the compound; format: physicochemical
[9] = Solubility in phosphate buffered saline at pH 6.5; format: physicochemical
Outline: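 Solubility measured in phosphate-buffered saline, pH 6.5.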

Coagulation factor IX [10] = biological target: T4, Coagulation factor IX (Homo sapiens, UniProt P00740); test: Inhibition of factor 9a at 12.5 uM
Outline: (§2)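 Human coagulation enzyme tested in a chromogenic enzyme assay. Percent inhibition was read at a single inhibitor concentration.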

[11] = biological target: Coagulation factor X (Homo sapiens) (UniProt P00742); test: Inhibition of factor 10a at 10 uM; outline: as §2
[12] = Drug level in dermis of pig excisional wound model; format: ADME, tissue-based, Sus scrofa; conditions: in vivo, read-out: Activity
Outline: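 Pig full-thickness wounds dosed topically once daily for 10 days with 1 mL of 10 mg/mL compound suspended in hydrogel (glycerol/water/F127/CMC). Animals killed on day 11. Wounds excised and dermal compound concentration determined.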

Prothrombin (Bos taurus) = Prothrombin (Bos taurus) (UniProt P00735); test: Inhibition of bovine thrombin at 10 uM
Outline: (§3)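 Chromogenic enzyme assays against coagulation proteases: bovine thrombin, human factors VIIa and IXa.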

[13] = biological target: T5, Coagulation factor VII (Homo sapiens) (UniProt P08709); test: Inhibition of factor 7a at 10 uM; outline: as §3
T5 sequence (whole entry): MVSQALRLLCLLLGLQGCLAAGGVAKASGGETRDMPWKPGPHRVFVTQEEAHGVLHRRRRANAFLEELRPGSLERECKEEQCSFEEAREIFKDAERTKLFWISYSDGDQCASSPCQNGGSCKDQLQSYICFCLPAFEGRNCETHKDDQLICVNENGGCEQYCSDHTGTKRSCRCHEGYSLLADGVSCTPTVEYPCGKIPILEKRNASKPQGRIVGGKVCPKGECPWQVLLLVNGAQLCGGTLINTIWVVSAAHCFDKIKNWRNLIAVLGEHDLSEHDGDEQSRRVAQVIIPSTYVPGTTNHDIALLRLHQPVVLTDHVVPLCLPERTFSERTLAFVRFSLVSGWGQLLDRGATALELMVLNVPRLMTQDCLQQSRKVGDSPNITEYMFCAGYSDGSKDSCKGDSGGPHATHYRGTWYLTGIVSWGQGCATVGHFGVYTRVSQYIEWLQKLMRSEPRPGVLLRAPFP

Coagulation factor IX [14] = biological target: T4, Coagulation factor IX; test: Inhibition of factor 9a; outline: as §3
[15] = biological target: T3, Urokinase-type plasminogen activator; test: Inhibition of human uPA in human wound fluid
Homo sapiens [16] = species: Homo sapiens; test: Solubility in human plasma
Homo sapiens [17] = species: Homo sapiens; test: Protein binding in human plasma; conditions: read-out: PPB (converted)
[18] = biological target: T3, Urokinase-type plasminogen activator; test: Inhibition of uPA in pig granulation tissue homogenate

T2 sequence (P00747 97-580 limits assumed): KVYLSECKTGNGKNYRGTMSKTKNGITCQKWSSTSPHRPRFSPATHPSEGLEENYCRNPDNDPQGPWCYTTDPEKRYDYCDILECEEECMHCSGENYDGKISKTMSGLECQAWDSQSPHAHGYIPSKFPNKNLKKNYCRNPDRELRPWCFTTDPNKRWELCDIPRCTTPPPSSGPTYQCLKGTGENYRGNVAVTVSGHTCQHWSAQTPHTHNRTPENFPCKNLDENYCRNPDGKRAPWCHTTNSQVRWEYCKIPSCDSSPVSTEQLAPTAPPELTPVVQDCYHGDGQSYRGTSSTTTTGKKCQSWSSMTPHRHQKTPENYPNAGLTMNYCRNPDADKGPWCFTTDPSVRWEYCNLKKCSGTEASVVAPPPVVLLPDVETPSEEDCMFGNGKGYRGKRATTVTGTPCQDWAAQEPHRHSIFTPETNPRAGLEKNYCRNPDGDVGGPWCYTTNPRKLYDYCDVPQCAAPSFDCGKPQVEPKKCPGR
T2 sequence (P00747 581-810 limits assumed): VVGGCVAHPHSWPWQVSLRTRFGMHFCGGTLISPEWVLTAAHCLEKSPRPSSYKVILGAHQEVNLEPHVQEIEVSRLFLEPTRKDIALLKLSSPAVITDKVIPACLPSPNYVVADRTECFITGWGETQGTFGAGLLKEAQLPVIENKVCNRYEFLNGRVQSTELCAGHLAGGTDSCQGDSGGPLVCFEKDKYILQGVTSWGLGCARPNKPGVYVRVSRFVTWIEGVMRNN
Chain of Coagulation factor X (Homo sapiens) (P00742 41-179 limits assumed): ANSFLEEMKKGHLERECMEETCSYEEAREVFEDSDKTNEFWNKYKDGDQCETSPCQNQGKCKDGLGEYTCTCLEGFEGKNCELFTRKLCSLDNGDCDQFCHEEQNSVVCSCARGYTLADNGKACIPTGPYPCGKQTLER
Chain of Coagulation factor X (Homo sapiens) (P00742 235-488 limits assumed): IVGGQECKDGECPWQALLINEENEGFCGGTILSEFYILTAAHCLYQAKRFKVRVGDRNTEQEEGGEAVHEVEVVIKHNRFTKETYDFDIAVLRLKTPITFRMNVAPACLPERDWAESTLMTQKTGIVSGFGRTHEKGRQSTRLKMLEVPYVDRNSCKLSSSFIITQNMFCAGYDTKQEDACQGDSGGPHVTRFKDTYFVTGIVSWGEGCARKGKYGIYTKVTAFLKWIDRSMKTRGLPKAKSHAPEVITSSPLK
T4 sequence (P00740 47-191 limits assumed): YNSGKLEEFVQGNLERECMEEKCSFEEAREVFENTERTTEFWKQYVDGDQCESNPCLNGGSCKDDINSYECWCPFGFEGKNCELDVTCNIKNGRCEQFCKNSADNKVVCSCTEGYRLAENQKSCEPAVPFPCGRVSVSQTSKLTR
T4 sequence (P00740 227-461 limits assumed): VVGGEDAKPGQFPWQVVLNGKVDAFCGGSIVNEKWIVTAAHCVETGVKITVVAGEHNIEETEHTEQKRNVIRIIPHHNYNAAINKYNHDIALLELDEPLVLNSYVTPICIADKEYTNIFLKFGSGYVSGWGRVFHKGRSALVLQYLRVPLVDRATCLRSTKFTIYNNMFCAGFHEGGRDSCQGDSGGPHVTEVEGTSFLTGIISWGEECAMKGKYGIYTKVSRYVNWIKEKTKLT

Row | SMILES | Ki [1] | Ki (Plasminogen [2]) | Ki [3] | other results
1 | NC(N)=Nc1nccc2ccc(S(N)(=O)=O)cc12 | 24 µM | 13 µM | 0.28 µM | 
2 | C[C@@H](NS(=O)(=O)c1ccc2c(Cl)cnc(N=C(N)N)c2c1)C(=O)O |  |  | 0.028 µM | 
3 | NC(N)=Nc1ncc(Cl)c2ccc(S(=O)(=O)NC3CCCC3)cc12 | > 30 µM | > 100 µM | 0.071 µM | inhibition [4]: < 50%
4 | NC(N)=Nc1ncc(Cl)c2ccc(S(=O)(=O)Nc3ccccc3C(=O)O)cc12 | > 100 µM | 33 µM | 0.086 µM | 
5 | NC(N)=Nc1ncc(Cl)c2ccc(S(=O)(=O)NC3(C(=O)NCCO)CCCC3)cc12 | 108 µM | > 100 µM | 0.01 µM | 
6 | NC(N)=Nc1ncc(Cl)c2ccc(S(N)(=O)=O)cc12 | > 100 µM | > 100 µM |  | inhibition [5]: < 50%
7 | CC(C)[C@H](NS(=O)(=O)c1ccc2c(Cl)cnc(N=C(N)N)c2c1)C(=O)O | > 100 µM | 45 µM | 0.066 µM | 
8 | C[C@H](NS(=O)(=O)c1ccc2c(Cl)cnc(N=C(N)N)c2c1)C(=O)O |  | 15 µM | 0.021 µM | 
9 | NC(N)=Nc1ncc(Cl)c2ccc(S(=O)(=O)NCC(=O)O)cc12 | > 30 µM | > 30 µM | 0.048 µM | 
10 | CCOC(=O)C1(NS(=O)(=O)c2ccc3c(Cl)cnc(N=C(N)N)c3c2)CCCC1 | 23 µM | > 100 µM | 0.014 µM | inhibition (Plasminogen [6]): < 50%
11 | NC(N)=Nc1ncc(Cl)c2ccc(S(=O)(=O)N3CCC[C@@H]3CO)cc12 |  |  | 0.16 µM | 
12 | CN1CCC(NS(=O)(=O)c2ccc3c(Cl)cnc(N=C(N)N)c3c2)(C(=O)O)CC1 |  | 71 µM | 0.011 µM | 
13 | NC(N)=Nc1ncc(Cl)c2ccc(S(=O)(=O)N3CC(C(=O)O)C3)cc12 |  |  | 0.33 µM | 
14 | CN1CCN(S(=O)(=O)c2ccc3c(Cl)cnc(N=C(N)N)c3c2)CC1 |  |  | 0.55 µM | 
15 | NC(N)=Nc1ncc(Cl)c2ccc(S(=O)(=O)NC3(C(=O)O)CCOCC3)cc12 | > 100 µM | 41 µM |  | 
16 | NC(N)=Nc1ncc(Cl)c2ccc(S(=O)(=O)NC3(C(=O)N4CCOCC4)CCCC3)cc12 | 34.4 µM | > 30 µM | 0.0016 µM | 
17 | NC(N)=Nc1ncc(Cl)c2ccc(S(=O)(=O)Nc3cccc(C(=O)O)c3)cc12 | > 100 µM | 9.8 µM | 0.059 µM | 
18 | NC(N)=Nc1ncc(Cl)c2ccc(S(=O)(=O)N(CC(=O)O)CC3CCCC3)cc12 | > 100 µM | 23 µM | 0.031 µM | 
19 | CC(C)(NS(=O)(=O)c1ccc2c(Cl)cnc(N=C(N)N)c2c1)C(=O)O | 40 µM | 27 µM |  | logD [7]: 0; pKa [8]: 3.4; solubility [9]: 2.3 µg/mL (≈ 5.96 µM); inhibition (Coagulation factor IX [10]): 13%; inhibition [11]: 0%; concentration [12]: 41.8 µM
20 | NC(N)=Nc1ncc(Cl)c2ccc(S(=O)(=O)N3CCOCC3)cc12 |  |  | 0.33 µM | 
21 | NC(N)=Nc1ncc(Cl)c2ccc(S(=O)(=O)N(CC(=O)O)c3ccccc3)cc12 | > 100 µM | > 100 µM | 0.029 µM | 

Row | SMILES | Ki [1] | Ki (Plasminogen [2]) | Ki [3] | other results
22 | NC(N)=Nc1ncc(Cl)c2ccc(S(=O)(=O)N(CC(=O)O)Cc3ccccc3)cc12 | > 100 µM | > 100 µM | 0.035 µM | 
23 | CN(CC(=O)O)S(=O)(=O)c1ccc2c(Cl)cnc(N=C(N)N)c2c1 | > 100 µM | > 100 µM |  | inhibition [5]: < 50%
24 | CC(C)[C@@H](NS(=O)(=O)c1ccc2c(Cl)cnc(N=C(N)N)c2c1)C(=O)O | 38 µM | 16 µM | 0.019 µM | 
25 | NC(N)=Nc1ncc(Cl)c2ccc(S(=O)(=O)N3CCCC3)cc12 | > 30 µM | > 30 µM |  | 
26 | NC(=O)[C@H]1CCCN1S(=O)(=O)c1ccc2c(Cl)cnc(N=C(N)N)c2c1 |  |  | 0.054 µM | 
27 | NC(N)=Nc1ncc(Cl)c2ccc(S(=O)(=O)N3CCC[C@@H]3C(=O)O)cc12 | > 100 µM | > 100 µM | 0.0099 µM | inhibition [5]: < 50%
28 | NC(N)=Nc1ncc(Cl)c2ccc(S(=O)(=O)N3CCC[C@H]3C(=O)O)cc12 | > 100 µM | > 100 µM | 0.111 µM | 
29 | C[C@@H](C(=O)O)N(Cc1ccccc1)S(=O)(=O)c1ccc2c(Cl)cnc(N=C(N)N)c2c1 | > 100 µM |  | 0.027 µM | 
30 | NC(N)=Nc1nccc2ccc(S(=O)(=O)Nc3ccccc3)cc12 | 15 µM | 3.2 µM |  | 
31 | CC(C)(C)[C@@H](NS(=O)(=O)c1ccc2c(Cl)cnc(N=C(N)N)c2c1)C(=O)O | > 100 µM | > 100 µM | 0.022 µM | 
32 | CN1CCN(C(=O)C2(NS(=O)(=O)c3ccc4c(Cl)cnc(N=C(N)N)c4c3)CCCC2)CC1 | 34.7 µM | 65 µM | 0.0014 µM | 
33 | NC(N)=Nc1ncc(Cl)c2ccc(S(=O)(=O)NC3(C(=O)O)CCCC3)cc12 | 38 µM | 14 µM | 0.0058 µM | 
34 | NC(N)=Nc1ncc(Cl)c2ccc(S(=O)(=O)NCCC(=O)O)cc12 | > 100 µM | > 100 µM | 0.058 µM | 
35 | NC(N)=Nc1nccc2c(Cl)cc(-c3cccc(C(=O)O)c3)cc12 |  |  |  | logD [7]: 2.3; pKa [8]: 2.35; solubility [9]: < 1 µg/mL; inhibition (Prothrombin (Bos taurus)): 2%; inhibition [13]: 3%; Ki (Coagulation factor IX [14]): 1.24 µM; inhibition [11]: 0%; IC50 [15]: 6.91 µM; solubility (Homo sapiens [16]): 60 µM (≈ 20.4 µg/mL); fraction unbound (Homo sapiens [17]): 0.002; IC50 [18]: 8.35 µM
36 | NC(N)=Nc1ncc(Cl)c2ccc(S(=O)(=O)NC3(C(=O)O)CCCCC3)cc12 | > 100 µM | 39 µM | 0.008 µM | 
37 | CN(C)CCNC(=O)C1(NS(=O)(=O)c2ccc3c(Cl)cnc(N=C(N)N)c3c2)CCCC1 |  | > 100 µM | 0.03 µM | 
38 | NC(N)=Nc1ncc(Cl)c2ccc(S(=O)(=O)NC3(CO)CCCC3)cc12 |  |  | 0.067 µM | 
39 | NC(N)=Nc1ncc(Cl)c2ccc(S(=O)(=O)N3CCCC[C@@H]3C(=O)O)cc12 | > 100 µM | > 100 µM |  | 
40 | NC(N)=Nc1ncc(Cl)c2ccc(S(=O)(=O)NC3(C(=O)O)CCC3)cc12 | > 100 µM | 16 µM |  | inhibition [5]: < 50%
41 | CN(C)CCN(C1(C(=O)O)CCCC1)S(=O)(=O)c1ccc2c(Cl)cnc(N=C(N)N)c2c1 | 23 µM | 32 µM |  | 
42 | CC(C)(CNS(=O)(=O)c1ccc2c(Cl)cnc(N=C(N)N)c2c1)C(=O)O |  |  | 0.043 µM | 
